# Rows were chosen to be rich in hits. Some 1% of all compounds tested hit in one or more screens of this group.
# Yeast eIF2B = eIF2B (yeast) activity modulation; S. cerevisiae eIF2B-epsilon R284H, GCN4-lacZ luminescence; inhibition, % at 25 µM (by protocol); 0.91% of 27,000 active;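 active = mutant luminescence inhibited past about 50% while wild type luminescence and mutant growth stay under set limits, limit read from the data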
#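 Material: yeast eIF2B-epsilon R284H mutant carrying GCN4–beta-galactosidase fusion. Medium: YPD yeast growth medium. Incubation: 16 h growth with compound at 30 °C, 90 min Beta-Glo step. Signal: Beta-Glo luminescence plus absorbance at 595 nm. Evaluation: % inhibition of reporter signal and growth versus controls. Doses: 25 µM single dose.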
# Yeast growth tox = Inhibits yeast growth, turbidity readout | S. cerevisiae wild-type growth, A595 turbidity, 16 h | growth inhibition, % at 25 µM (by protocol) | 0.3% of 30,000 active | AID 685;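 active = mutant and wild-type yeast strains alike exhibit over 30% growth inhibition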;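 note: 0% = untreated cell controls and 100% = YPD media blanks without cells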
#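 Test system: Wild-type and eIF2Bepsilon-R284H mutant S. cerevisiae, screened separately | Dosing: Single 25 µM compound dose in 0.2% DMSO | Schedule: 16 h compound exposure during growth at 30 °C | Detection: A595 turbidity | Evaluation: Growth inhibition (%) versus cell controls and blanks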
# An asterisk follows results filed as active; · = no result shown; ! = not active in a repeat.
SMILES,Yeast eIF2B,Yeast growth tox
Clc1ccc(-c2nn3c(-c4cccc(Cl)c4)nnc3s2)cc1,3,-36
CCN1CCN(C(=O)Nc2ccccc2OC)CC1,18,-12
Cc1ccc(S(=O)(=O)NCC2CCC(C(=O)O)CC2)cc1 (stereo unspecified),17,-6
Cc1noc(C)c1C(=O)Nc1ccc2c(c1)CCC2,65*,·
O=C(CNC1CCCCC1)N1CCc2ccccc2C1,·,3
CNC(=O)CCn1nc(-c2ccccc2)c2ccccc2c1=O,59*,-4
N#Cc1ccc(-c2ccco2)nc1SCc1ccccc1,19,-12
O=C(c1ccc2c(c1)OCO2)N1CCN(c2ccc(F)cc2)CC1,5,4
CCOC(=O)N1CCN(C(=S)NCCOC)CC1,28,9
COC(=O)/C(=C(/F)Sc1cc(C)c(O)c(C)c1)C(F)(F)F,·,31
Nc1nc2ccc(-c3nc4ccccc4o3)cc2s1,24,21
CC1(C)Cc2c(sc3c2c(=N)n(Cc2ccco2)c(=O)n3Cc2ccc(F)cc2)CO1,57*,-23
Cc1cc(C)cc(NS(=O)(=O)c2ccc3oc(=O)ccc3c2)c1,-12,11
COc1ccccc1NC(=O)CSc1nc(O)cc(=O)n1C,53*,-21
CCn1c(SCc2cccc(C)c2)nnc1-c1ccc(C)cc1,16,4
N#Cc1cc2c(nc1SCC(=O)Nc1sc3c(c1C#N)CCC3)CCCCCC2,·,18
CCC(C)(C)n1nnnc1C(c1ccc(C)cc1)N(Cc1ccco1)Cc1cccs1 (stereo unspecified),3,5
O=C1c2ccccc2S(=O)(=O)N1CC1CC(c2ccccc2)=NO1 (stereo unspecified),-7,42*
COC(=O)Nc1cc(C(F)(F)F)ccc1N1CCN(c2ccccc2)CC1,2,8
CN(Cc1ccccc1)C1CC(=O)N(c2ccc(C(=O)O)cc2)C1=O (stereo unspecified),-7,-1
COc1ccc(C2=CSC3=NCCN23)cc1F,65*,7
c1ccc(-c2cc(-c3nn4c(-c5ccco5)nnc4s3)c3ccccc3n2)cc1,72*,-15
O=C(O)C1CC=CCC1C(=O)NCc1ccc2c(c1)OCO2 (stereo unspecified),4,9
CCCn1c(SCC(=O)Nc2nc3c(s2)CCCC3)nc2c1c(=O)n(C)c(=O)n2C,55*,-35
c1ccc(Oc2nc(Oc3ccccc3)nc(N3CCOCC3)n2)cc1,27,2
SMILES,Yeast eIF2B,Yeast growth tox
CC1(C)CC(=O)C(Sc2nnc(-c3ccc(NS(C)(=O)=O)cc3)n2Cc2ccco2)C(=O)C1,18,8
Cc1ccc(SCc2cc(=O)[nH]c(N3CCN(Cc4ccc5c(c4)OCO5)CC3)n2)cc1,60*,-17
COC(=O)c1cn(CCOc2ccccc2OC)c2ccccc12,7,·
Cc1ccc(C2CC(c3cccs3)=NN2C(=O)c2ccc(Br)o2)cc1 (stereo unspecified),22,4
CC(C)(C)C(=O)Cn1c(=N)n(Cc2ccccc2Cl)c2ccccc21,·,3
COc1ccc(Cl)cc1S(=O)(=O)Oc1ccc(NC(C)=O)cc1,6,-18
COc1ccc(C(=O)Nn2c(C)nnc2-n2nc(C)cc2C)cc1OC,56*,0
CSc1nnc(-c2sc3cc(C(F)(F)F)cnc3c2-c2ccccc2)n1C,-1,11
COc1ccc(C(=O)COC(=O)c2ccc(OC)c(OC)c2)cc1OC,30,-17
CN(c1cccc(Cl)c1)S(=O)(=O)c1cccc(C(=O)NC2=NCCS2)c1,-48,-11
CN(C(=O)c1ccc(NC(=O)c2cnccn2)cc1)C1CCCCC1,17,5
Cc1ccc(CSc2nnc(-c3ccncc3)n2CC2CCCO2)cc1 (stereo unspecified),12,13
Oc1ccccc1-c1nnc(-c2ccc(C(F)(F)F)cc2)o1,53*,-4
O=C(c1ccc(Cl)cc1)N1CCN(c2ccc(F)cc2)CC1,42,59*
CCOc1ccc(S(=O)(=O)N2CCN(C(=O)c3sccc3C)CC2)cc1,26,17
CC(C)C[C@H](NC(=O)Nc1ccccc1F)C(=O)O,19,11
O=C(NCC(=O)N(Cc1ccco1)C(C(=O)NC1CCCC1)c1ccncc1)c1cccs1 (stereo unspecified),-15,·
Cc1c(C)n(C(=O)CSc2nc3ccccc3[nH]2)c2ccccc12,47,-1
Cc1ccc(-c2nnn(CCC(=O)Nc3ccc4c(c3)OCO4)n2)cc1,8,-55
Cn1c(=O)c(=O)n(C)c2cc(S(=O)(=O)N3CCCCCC3)ccc21,58*,0
COC(=O)c1nn(-c2ccc3c(c2)CCN3C(C)=O)cc1O,77*,-9
CCCc1nnc(NC(=O)CN2C(=O)c3ccccc3C2=O)s1,20,17
Cc1ccc(N2CC(C(=O)Nc3ccccc3C(=O)NC3CCCCC3)CC2=O)cc1C (stereo unspecified),54*,10
Cc1cc(N2CCC(C)CC2)nc(SCC(=O)c2ccccc2)n1,19,6
O=C(Cc1ccccc1)Nc1ccccc1C(=O)O,22,-4
SMILES,Yeast eIF2B,Yeast growth tox
CCN1CCN(c2cc(-c3ccccc3)nc3cc(-c4cccc(F)c4)nn23)CC1,53*,·
CCCCNC(=O)OC1CCS(=O)(=O)C1 (stereo unspecified),55*,-15
C1CCC(C23CC4CC(CC(C4)C2)C3)NC1 (stereo unspecified),-2,16
COc1ccc(-c2nnn(CC(=O)N(Cc3ccc(F)cc3)C(C(=O)NC3CCCC3)c3ccc(F)cc3)n2)cc1 (stereo unspecified),56*,-8
O=C(COc1cccc2ccccc12)Nc1nc2ccccc2[nH]1,·,30*
CCS(=O)(=O)N1CCCC(C(=O)NCCN(C)Cc2ccccc2)C1 (stereo unspecified),62*,11
CC1=C(C)/C(=N\OS(=O)(=O)c2ccccc2)C=CC1=O,89,100*
O/N=C(\c1ccc(Cl)cc1Cl)c1ncc(C(F)(F)F)cc1Cl,17,27
COc1cc(NC(=O)c2ccccc2)c(OC)cc1Cl,-3,9
COc1ccc(CCNC(=O)c2c[nH]c3ccccc3c2=O)cc1OC,4,7
CCn1cc(C(=O)Nc2nnc(C)s2)c(=O)c2cc(F)c(N3CCN(C(=O)c4ccco4)CC3)cc21,-16,-38
O=C1COc2ccc(C(=O)CSc3nnc(Cc4cccs4)n3-c3ccc(Cl)cc3)cc2N1,10,-17
O=C(O)c1ccc(CSc2n[nH]c(-c3ccco3)n2)cc1,67*,-13
O=C1c2ccccc2C(=O)C1c1ccncc1,67*,20
CCCCN(C)CCCNC(=O)c1ccc(N2CCCC2=O)cc1,6,-2
c1cncc(-c2noc(CC3CCCCC3)n2)c1,16,8
COc1cccc(C2(O)CCN(C(=O)Cc3cccnc3)CC2)c1,-1,40
CC(Sc1c[nH]c2ccccc12)C(=O)O (stereo unspecified),0,-1
CCC(C)NS(=O)(=O)c1ccc(-c2csnn2)s1 (stereo unspecified),·,15
CN(CC(=O)Nc1ccccn1)S(=O)(=O)c1ccc(Cl)cc1,0,-10
COc1ccc(/C=N/Nc2ccccc2)cc1Cn1nc(C)c([N+](=O)[O-])c1C,·,6
Clc1ccc(Nc2nc(-c3cccnc3)cs2)cc1,20,5
CCCN(CC1CC1)C(=O)COC(=O)c1[nH]c(C)c(C(=O)OCC)c1C,·,7

# Assay outcomes (PubChem BioAssay)
